According to ChEMBL document CHEMBL1123867, “Anticonvulsant O-alkyl sulfamates. 2,3:4,5-Bis-O-(1-methylethylidene)-beta-D-fructopyranose sulfamate and related compounds” (1987):
The source made the active and inactive calls.

Legend:
[1] = system: Mus musculus; test: Anticonvulsant activity by using a standard maximal electroshock test (MES) in mice, by intraperitoneal administration of the compound; assay type: functional; details: ip
Summary of the method: (§1)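 Supramaximal electroshock: 50-mA current (60 Hz, 0.20 s) via corneal electrodes induced hind-limb tonic extension; inhibition of this component scored as activity. Mice dosed ip and/or po in aqueous solution or suspension (ca. 0.1% Tween 80, distilled water). Tested at 30, 60, 120 and 240 min (sometimes 45 min); ten mice per time point.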

[2] = system: Mus musculus; test: Anticonvulsant activity following p.o. administration by standard maximal electroshock test in mice.; assay type: functional; details: po; summary of the method: as §1
[3] = system: Mus musculus; test: Percentage block of the hind-limb tonic-extensor seizure was determined after application of an electric shock to mice for 60 min followed by 200 mg/kg intraperitoneal dose; assay type: functional
Summary of the method: (§2)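 Mouse MES test: supramaximal seizure from a 50-mA current (60 Hz, 0.20-s) through corneal electrodes. […] Ten mice per time point. Compound given in aqueous solution or in suspension in ca. 0.1% Tween 80 and distilled water. Free food and water except during testing.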

[4] = system: Mus musculus; test: Percentage block of the hind-limb tonic-extensor seizure was determined after application of an electric shock to mice for 60 min followed by 400 mg/kg peroral dose; assay type: functional; details: route oral; summary of the method: as §2
[5] = system: Mus musculus; test: Percentage block of the hind-limb tonic-extensor seizure was determined after application of an electric shock to mice for 120 min followed by 200 mg/kg intraperitoneal dose; assay type: functional; summary of the method: as §1
[6] = system: Mus musculus; test: Percentage block of the hind-limb tonic-extensor seizure was determined after application of an electric shock to mice for 120 min followed by 400 mg/kg peroral dose; assay type: functional; details: route oral; summary of the method: as §1
[7] = system: Mus musculus; test: Percentage block of the hind-limb tonic-extensor seizure was determined after application of an electric shock to mice for 30 min followed by 200 mg/kg intraperitoneal dose; assay type: functional; summary of the method: as §1
[8] = system: Mus musculus; test: Percentage block of the hind-limb tonic-extensor seizure was determined after application of an electric shock to mice for 30 min followed by 400 mg/kg peroral dose; assay type: functional; details: route oral; summary of the method: as §1
[9] = system: Mus musculus; test: Percentage block of the hind-limb tonic-extensor seizure was determined after application of an electric shock to mice for 240 min followed by 200 mg/kg intraperitoneal dose; assay type: functional; summary of the method: as §1
[10] = system: Mus musculus; test: Percentage block of the hind-limb tonic-extensor seizure was determined after application of an electric shock to mice for 240 min followed by 400 mg/kg peroral dose; assay type: functional; details: route oral; summary of the method: as §1
[11] = system: Mus musculus; test: Anticonvulsant activity by using a standard maximal electroshock test (MES) in mice, by 100 mg/kg intraperitoneal administration of the compound; i =inactive; assay type: functional, organism-based; design: dose 100 mg/kg; summary of the method: as §1
[12] = system: Mus musculus; test: Percentage block of the hind-limb tonic-extensor seizure was determined after application of an electric shock to mice for 60 min followed by 100 mg/kg intraperitoneal dose; assay type: functional; summary of the method: as §1
[13] = system: Mus musculus; test: Percentage block of the hind-limb tonic-extensor seizure was determined after application of an electric shock to mice for 120 min followed by 100 mg/kg intraperitoneal dose; assay type: functional; summary of the method: as §1
[14] = system: Mus musculus; test: Percentage block of the hind-limb tonic-extensor seizure was determined after application of an electric shock to mice for 120 min followed by 200 mg/kg peroral dose; assay type: functional; details: route oral; summary of the method: as §1
[15] = system: Mus musculus; test: Percentage block of the hind-limb tonic-extensor seizure was determined after application of an electric shock to mice for 30 min followed by 100 mg/kg intraperitoneal dose; assay type: functional; summary of the method: as §1
[16] = system: Mus musculus; test: Percentage block of the hind-limb tonic-extensor seizure was determined after application of an electric shock to mice for 30 min followed by 200 mg/kg peroral dose; assay type: functional; details: route oral; summary of the method: as §1
[17] = system: Mus musculus; test: Percentage block of the hind-limb tonic-extensor seizure was determined after application of an electric shock to mice for 240 min followed by 100 mg/kg intraperitoneal dose; assay type: functional; summary of the method: as §1
[18] = system: Mus musculus; test: Percentage block of the hind-limb tonic-extensor seizure was determined after application of an electric shock to mice for 240 min followed by 200 mg/kg peroral dose; assay type: functional; details: route oral; summary of the method: as §1
[19] = system: Mus musculus; test: Percentage block of the hind-limb tonic-extensor seizure was determined after application of an electric shock to mice for 60 min followed by 200 mg/kg peroral dose; assay type: functional; details: route oral; summary of the method: as §2
[20] = system: Mus musculus; test: Anticonvulsant activity by using a standard maximal electroshock test (MES) in mice, by 100 mg/kg intraperitoneal administration of the compound; I=inactive, 0-10% block; assay type: functional, organism-based; design: dose 100 mg/kg; summary of the method: as §1
[21] = system: Mus musculus; test: Anticonvulsant activity by using a standard maximal electroshock test (MES) in mice, by 200 mg/kg peroral administration of the compound; I=inactive, 0-10% block; assay type: functional, organism-based; design: dose 200 mg/kg; summary of the method: as §1
[22] = system: Mus musculus; test: Anticonvulsant activity by using a standard maximal electroshock test (MES) in mice, by 100 mg/kg intraperitoneal administration; i= Inactive; assay type: functional, organism-based; design: dose 100 mg/kg; summary of the method: as §1
[23] = system: Mus musculus; test: Anticonvulsant activity by using a standard maximal electroshock test (MES) in mice, by 200 mg/kg intraperitoneal administration of the compound; I=inactive, 0-10% block; assay type: functional, organism-based; design: dose 200 mg/kg; summary of the method: as §1
[24] = system: Mus musculus; test: Anticonvulsant activity by using a standard maximal electroshock test (MES) in mice, by 400 mg/kg peroral administration of the compound; I=inactive, 0-10% block; assay type: functional, organism-based; design: dose 400 mg/kg; summary of the method: as §1
[25] = system: Mus musculus; test: Anticonvulsant activity by using a standard maximal electroshock test (MES) in mice, by 100 mg/kg intraperitoneal administration of the compound; I =inactive; assay type: functional, organism-based; design: dose 100 mg/kg; summary of the method: as §1
[26] = system: Mus musculus; test: Anticonvulsant activity by using a standard maximal electroshock test (MEST) in mice, by 100 mg/kg intraperitoneal administration of the compound; I=inactive; assay type: functional, organism-based; design: dose 100 mg/kg
Summary of the method: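 Threshold electroshock: 8-mA current (60 Hz, 0.25 s) via ear-clip electrodes, the CS97 in these mice, induced hind-limb tonic extension; inhibition scored as activity. Mice given drug intraperitoneally in aqueous solution or suspension (ca. 0.1% Tween 80, distilled water). Tested at 30 min, sometimes also 240 min; ten mice per time point.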

## CC1(COS(N)(=O)=O)CCCCC1
[1]
  ED50: 270 mg/kg
[2]
  ED50: ~400 mg/kg
[3]
  Block: 30%
[4]
  Block: 40%
[5]
  Block: 20%
[6]
  Block: 80%
[7]
  Block: 30%
[8]
  Block: 50%
[9]
  Block: 20%
[10]
  Block: 30%

## COC1(COS(N)(=O)=O)OC(CO)[C@@H](O)C1O (some centres not stated)
[11]
  ED50: inactive

## CC1(C)OCC(COS(N)(=O)=O)O1 (configuration not stated)
[1]
  ED50: ~100 mg/kg
[2]
  ED50: ~75 mg/kg
[12]
  Block: 70%
[13]
  Block: 90%
[14]
  Block: 100%
[15]
  Block: 50%
[16]
  Block: 70%
[17]
  Block: 70%
[18]
  Block: 100%
[19]
  Block: 90%

## NS(=O)(=O)OCC1(O)OC[C@@H](O)[C@@H](O)C1O (some centres not stated)
[11]
  ED50: inactive

## CC1(C)OC2[C@H](O)[C@H](O)CO[C@@]2(COS(N)(=O)=O)O1 (some centres not stated)
[20]
  ED50: inactive
[21]
  ED50: inactive
[12]
  Block: 0%
[14]
  Block: 0%
[15]
  Block: 0%
[16]
  Block: 0%
[17]
  Block: 0%
[18]
  Block: 0%
[19]
  Block: 0%

## CC1(C)OC2C3OC(C)(C)O[C@]3(CO)OC[C@H]2O1 (some centres not stated)
[22]
  ED50: inactive
[23]
  ED50: inactive
[24]
  ED50: inactive
[3]
  Block: 0%
[4]
  Block: 0%
[5]
  Block: 0%
[6]
  Block: 0%
[7]
  Block: 0%
[8]
  Block: 0%
[9]
  Block: 0%
[10]
  Block: 0%

## CC1(C)OC2C(OS(N)(=O)=O)C3(COC(C)(C)O3)OC[C@H]2O1 (some centres not stated)
[25]
  ED50: inactive

## CCCCCCCCCC1(C)OCC(COS(N)(=O)=O)O1 (configuration not stated)
[1]
  ED50: 319 mg/kg
[2]
  ED50: > 200 mg/kg

## CC1(C)OC2C3OC(C)(C)O[C@]3(COS(=O)(=O)Nc3ccccc3)OC[C@H]2O1 (some centres not stated)
[20]
  ED50: inactive
[21]
  ED50: inactive
[12]
  Block: 0%
[13]
  Block: 0%
[14]
  Block: 0%
[15]
  Block: 0%
[16]
  Block: 0%
[17]
  Block: 0%
[18]
  Block: 0%
[19]
  Block: 0%

## CC(=O)Nc1nnc(S(N)(=O)=O)s1 [ACETAZOLAMIDE]
[2]
  ED50: 45 mg/kg

## CC1(C)OC2C3OC(C)(C)O[C@]3(COC(N)=O)OC[C@H]2O1 (some centres not stated)
[26]
  ED50: inactive
